The values below come from ChEMBL document CHEMBL3351558, “Picomolar Inhibitors of HIV-1 Reverse Transcriptase: Design and Crystallography of Naphthyl Phenyl Ethers” (ACS Med Chem Lett, 2014).

One may read the EC50 as the midpoint of the concentration-response curve. Usually solubility (thermodynamic) stands for solubility found after equilibrating the solid with the medium. For orientation: CC50 means the concentration giving 50% cytotoxicity.

Converted amounts (≈) assume the structure as drawn. A value given as a limit tells only on which side of the number the result lay.

For data set [1], the system named is Human immunodeficiency virus 1. Put plainly: Antiviral activity against wild type HIV1 harboring reverse transcriptase K103N/Y181C mutant infected in human MT2 cells assessed as protection from virus-induced cytopathicity by MTT assay. Format: functional, organism-based. On the technique in general: Damage to the host cells serves as the signal in cytopathic effect assays.

In data set [2] the test system is Human immunodeficiency virus 1. Put plainly: Antiviral activity against wild type HIV1 harboring reverse transcriptase Y181C mutant infected in human MT2 cells assessed as protection from virus-induced cytopathicity by MTT assay. Format: functional, organism-based.
The nature of data set [3]: Aqueous solubility of the compound at pH 6.5 after 48 hrs by shake-flask method. Format: physicochemical. In outline:
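Shake-flask method: excess solid stirred in Britton–Robinson buffer, pH 6.5, for 48 h at 25 °C. The supernatant was passed through a 0.2 μm filter and quantified by UV–vis spectrophotometry. Piroxicam served as the control.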

Data set [4] has as its system Human immunodeficiency virus 1. Kind of data set: Antiviral activity against wild type HIV1 3B infected in human MT2 cells assessed as protection from virus-induced cytopathicity by MTT assay. The data set is classed as functional, organism-based. The following applies: Human immunodeficiency virus 1, 3B.
Data set [5] can be described thus: Cytotoxicity against human MT2 cells assessed as reduction in cell viability by MTT assay. Format: cell-based. On the technique in general: Tetrazolium assays rely on reduction of a dye to a coloured formazan, in cell work by metabolically active cells.
The mark [6] stands for this setting: Human immunodeficiency virus 1, MT2, read-out: EC50.

With `N#C/C=C/c1cc(Cl)cc(Oc2ccc(Cl)cc2OCCn2ccc(=O)[nH]c2=O)c1`, the 50% effective concentration (EC50) is 220 nM in data set [1] (setting [6]) and 49 nM in data set [2] (setting [6]).

`N#C/C=C/c1cc(F)cc(Oc2ccc(F)cc2OCCn2ccc(=O)[nH]c2=O)c1`: in data set [3], the solubility (thermodynamic) at 48 h worked out at 10.8 µg/mL (≈ 26.3 µM). For the same compound, the EC50 in data set [1] (setting [6]) came out at 85 nM; in data set [2] (setting [6]), 16 nM.

Regarding `N#C/C=C/c1cc(Cl)cc(Oc2ccccc2OCCn2ccc(=O)[nH]c2=O)c1`, the 50% effective concentration (EC50) in data set [4] is 0.31 nM; in data set [1] (setting [6]), 24 nM; in data set [2] (setting [6]), 46 nM. For the same compound, the thermodynamic solubility at 48 h in data set [3] was 510 µg/mL (≈ 1240 µM). In data set [5], the CC50 worked out at 18000 nM.

Consider `N#Cc1cc2c(Oc3ccccc3OCCn3ccc(=O)[nH]c3=O)cccc2[nH]1`, for which the EC50 was 56 nM in data set [4], 5500 nM in data set [1] (setting [6]) and 38000 nM in data set [2] (setting [6]). Also, the CC50 in data set [5] turned out to be 72000 nM.

With `Cc1cc(Oc2ccccc2OCCn2ccc(=O)[nH]c2=O)c2cc(C#N)[nH]c2c1`, the values for the EC50 in data set [4], in data set [1] (setting [6]) and in data set [2] (mt2) were 10 nM, 800 nM and “Not Active”, respectively. For the same compound, the CC50 in data set [5] is 1200 nM.

As for `N#Cc1cc2c(Oc3ccccc3OCCn3ccc(=O)[nH]c3=O)cc(Cl)cc2[nH]1`, the EC50 in data set [4] came to 340 nM; in data set [1] (setting [6]), 2700 nM; in data set [2] (setting [6]) it was 27000 nM. Also, the CC50 in data set [5] is 81000 nM.

`N#Cc1cc2c(Oc3ccccc3OCCn3ccc(=O)[nH]c3=O)cccc2o1`: the EC50 was 18 nM in data set [4], 420 nM in data set [1] (setting [6]) and “Not Active” in data set [2] (mt2). Besides, in data set [5], the CC50 was > 100000 nM.

`N#Cc1cc2c(Oc3ccccc3OCCn3ccc(=O)[nH]c3=O)cc(Cl)cc2o1`: the 50% effective concentration (EC50) came to 19 nM in data set [4], 260 nM in data set [1] (setting [6]) and 1900 nM in data set [2] (setting [6]). Also, the CC50 in data set [5] is > 100000 nM.

As for `N#Cc1cc2c(Oc3ccc(F)cc3OCCn3ccc(=O)[nH]c3=O)cccc2o1`, the EC50 in data set [4] is 40 nM; in data set [1] (setting [6]) it was 4000 nM; in data set [2] (setting [6]), 3500 nM. In data set [5], the CC50 was > 100000 nM.

`N#Cc1cc2c(Oc3ccc(Cl)cc3OCCn3ccc(=O)[nH]c3=O)cccc2o1`: the EC50 is 7 nM in data set [4], “Not Active” in data set [1] (mt2) and “Not Active” in data set [2] (mt2). Besides, in data set [5], the CC50 turned out to be 7000 nM.

With `N#Cc1cc2c(Oc3ccccc3OCCn3ccc(=O)[nH]c3=O)cccn2c1`, the results for the EC50 in data set [4], in data set [1] (setting [6]) and in data set [2] (setting [6]) were 0.38 nM, 11 nM and 310 nM, respectively. Further, in data set [5], the CC50 was > 100000 nM.

Consider `N#Cc1cc2c(Oc3ccccc3OCCn3ccc(=O)[nH]c3=O)cc(Cl)cn2c1`, for which the EC50 was found to be 3.7 nM in data set [4], 22 nM in data set [1] (setting [6]) and 220 nM in data set [2] (setting [6]). The CC50 in data set [5] stood at 39000 nM.

`N#Cc1cc2c(Oc3ccccc3OCCn3ccc(=O)[nH]c3=O)cc(F)cn2c1`: the EC50 worked out at 0.7 nM in data set [4], 68 nM in data set [1] (setting [6]) and 170 nM in data set [2] (setting [6]). For the same compound, in data set [5], the CC50 turned out to be 40000 nM.

For `N#Cc1cc2c(Oc3ccc(F)cc3OCCn3ccc(=O)[nH]c3=O)cccn2c1`, the values for the EC50 in data set [4], in data set [1] (setting [6]) and in data set [2] (setting [6]) were 2.7 nM, 220 nM and 600 nM, respectively. For the same compound, the CC50 in data set [5] worked out at 100000 nM.

Take `N#Cc1cc2c(Oc3ccc(F)cc3OCCn3ccc(=O)[nH]c3=O)cc(F)cn2c1`: the EC50 in data set [4] worked out at 0.4 nM; in data set [1] (setting [6]), 10 nM; in data set [2] (setting [6]) it was 250 nM. In data set [3], this compound showed a solubility (thermodynamic) at 48 h of 43.8 µg/mL (≈ 103 µM). Further, the CC50 in data set [5] came out at 50000 nM.

Consider `N#Cc1cc2c(Oc3ccc(F)cc3OCCn3ccc(=O)[nH]c3=O)cc(Cl)cn2c1`, for which the EC50 came to 2.5 nM in data set [4], 110 nM in data set [1] (setting [6]) and 160 nM in data set [2] (setting [6]). Besides, the half-maximal cytotoxic concentration (CC50) in data set [5] was 15000 nM.

`O=c1ccn(CCOc2ccccc2Oc2cccc3ccccc23)c(=O)[nH]1`: the EC50 in data set [4] was found to be 60 nM; in data set [1] (setting [6]), 5000 nM; in data set [2] (setting [6]) it was 5700 nM. For the same compound, the cytotoxic concentration (CC50) in data set [5] was found to be 80000 nM.

For the compound `Cc1ccc2c(Oc3ccccc3OCCn3ccc(=O)[nH]c3=O)cccc2c1`, the EC50 in data set [4] was determined as 250 nM; in data set [1] (setting [6]), 15000 nM; in data set [2] (setting [6]), 12000 nM. For the same compound, the CC50 in data set [5] stood at 40000 nM.

Regarding `O=c1ccn(CCOc2ccccc2Oc2cccc3cc(Cl)ccc23)c(=O)[nH]1`, the EC50 amounted to 14 nM in data set [4], 710 nM in data set [1] (setting [6]) and 1000 nM in data set [2] (setting [6]). The CC50 in data set [5] is > 100000 nM.

As for `O=c1ccn(CCOc2ccccc2Oc2cc(Cl)cc3cc(Cl)ccc23)c(=O)[nH]1`, the values for the EC50 in data set [4], in data set [1] (setting [6]) and in data set [2] (setting [6]) were 38 nM, 520 nM and 430 nM, respectively. Besides, the CC50 in data set [5] worked out at 45000 nM.

On to `N#Cc1ccc2c(Oc3ccccc3OCCn3ccc(=O)[nH]c3=O)cccc2c1`, for which the results for the EC50 in data set [4], in data set [1] (setting [6]) and in data set [2] (setting [6]) were 0.53 nM, 15 nM and 19 nM, respectively. Also, in data set [3], the solubility (thermodynamic) at 48 h amounted to 4.3 µg/mL (≈ 10.8 µM). Further, the CC50 in data set [5] is > 100000 nM.

In the case of `N#Cc1ccc2c(Oc3ccccc3OCCn3ccc(=O)[nH]c3=O)cc(Cl)cc2c1`, the EC50 in data set [4] was 2.2 nM; in data set [1] (setting [6]), 7.5 nM; in data set [2] (setting [6]), 13 nM. The CC50 in data set [5] is 24000 nM.

For the compound `N#Cc1ccc2c(Oc3ccc(F)cc3OCCn3ccc(=O)[nH]c3=O)cc(Cl)cc2c1`, the EC50 in data set [4] worked out at 4.5 nM; in data set [1] (setting [6]) it was 46 nM; in data set [2] (setting [6]), 5.3 nM. The CC50 in data set [5] was 16000 nM.

Take `N#Cc1ccc2c(Oc3ccc(Cl)cc3OCCn3ccc(=O)[nH]c3=O)cc(Cl)cc2c1`: the EC50 in data set [4] turned out to be 11 nM; in data set [1] (setting [6]), 250 nM; in data set [2] (setting [6]) it was 49 nM. The CC50 in data set [5] was 20000 nM.

Take `N#Cc1ccc2c(Oc3ccc(F)cc3OCCn3ccc(=O)[nH]c3=O)cccc2c1`: the concentration giving a half-maximal response (EC50) in data set [4] amounted to 0.49 nM; in data set [1] (setting [6]), 48 nM; in data set [2] (setting [6]) it was 10 nM. Besides, the CC50 in data set [5] is > 100000 nM.

`N#Cc1ccc2c(Oc3ccc(Cl)cc3OCCn3ccc(=O)[nH]c3=O)cccc2c1`: the EC50 in data set [4] was 1.5 nM; in data set [1] (setting [6]), 150 nM; in data set [2] (setting [6]), 48 nM. Moreover, the CC50 in data set [5] is > 100000 nM.

Turning to `N#Cc1ccc2c(Oc3ccccc3OCCn3ccc(=O)[nH]c3=O)cc(F)cc2c1`, the EC50 in data set [4] worked out at 1.1 nM; in data set [1] (setting [6]), 6 nM; in data set [2] (setting [6]), 8 nM. For the same compound, in data set [5], the CC50 was > 100000 nM.

`N#Cc1ccc2c(Oc3ccc(F)cc3OCCn3ccc(=O)[nH]c3=O)cc(F)cc2c1`: the EC50 in data set [4] came to 1.9 nM; in data set [1] (setting [6]), 21 nM; in data set [2] (setting [6]), 5.6 nM. Also, the CC50 in data set [5] is > 100000 nM.

On to `N#Cc1ccc2c(Oc3ccc(Cl)cc3OCCn3ccc(=O)[nH]c3=O)cc(F)cc2c1`, for which the EC50 in data set [4] came out at 5 nM; in data set [1] (setting [6]), 150 nM; in data set [2] (setting [6]), 32 nM. The CC50 in data set [5] worked out at 18000 nM.

Regarding `Cc1ccnc2c1NC(=O)c1cccnc1N2C1CC1` [NEVIRAPINE], in data set [5], the CC50 was > 100000 nM. In addition, the EC50 entry in data set [1] (mt2) and in data set [2] (mt2) was “Not Active” each time.

Compound `CN1C(C(=O)Nc2ccccn2)=C(O)c2ccccc2S1(=O)=O` [PIROXICAM] had a solubility (thermodynamic) at 48 h in data set [3] of 5 µg/mL (≈ 15.1 µM).
